Consider twelve compounds from PubChem BioAssay.

Activity calls are given as the source filed them.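 The calls were made as follows, unless noted: active = viability at or below 10% of carrier control in both of two separate runs; inconclusive = viability at or below 10% in only one of the two runs; inactive = the rest.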

Experiment [1] is described as follows: reduced viability of SK-BR-3 breast cancer cells – cell-based, 24 h, human, pilot screen (AID 572).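 Also: compound exposure lasted between 18 and 24 h rather than exactly 24 h; 100% = carrier-treated control wells.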 Particulars: SK-BR-3 viability, CellTiter-Glo luminescence, at 10 µM, stronger effect = lower value.
Experiment [2] in a line: HUVEC growth inhibition – cell-based, human, primary screen (AID 575;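 active = viability at or below 30% in both replicate assays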;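 also: 100% = median of untreated cell wells with 0.1% DMSO on each plate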). The conditions noted are these: HUVEC proliferation, CellTiter-Glo luminescence, 72 h; at 10 µM; stronger effect = lower value. Summed up:
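Test system: primary human umbilical vein endothelial cells; medium: endothelial basal medium with 2% FBS plus growth supplements; dosing: 10 µM compound only; times: 72 h treatment at 37 °C; signal: CTG luminescence; read-out: % viability relative to median vehicle-well signal on each plate; control set: vehicle and MePR control wells; plate: 384-well, collagen-coated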

Experiment [3] can be described thus: H69AR cell proliferation blockers – human, duplicate replicates, primary screen (AID 580;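 active = viability at or under a set limit in both replicates, limit being median viability minus 3 SD, cut at about 48% in these data, passing the limit was not always enough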;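 also: 100% = mean luminescence of untreated wells and 0% = no signal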). The conditions noted are these: H69AR lung tumor cells viability, ATP luminescence, 72 h; at 10 µM; stronger effect = lower value.
A short description of experiment [4]: MRP1 drug-resistance reversers in H69AR cells – cell-based, doxorubicin co-treatment, pilot screen (AID 601;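 active = viability loss from added drug above about 55%, and viability with drug at most 40%, in both replicates, limit read from the data, passing the limit was not always enough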). The conditions noted are these: CellTiter-Glo, 72 h, at 10 µM; for differential viability (reversal): stronger effect = higher value. A general note: ATP-based viability assays read luminescence as a measure of living cells.
The nature of experiment [5]: yeast transport mutant growth inhibition pilot in 384-well plates, post-Golgi transport modulator project (AID 636; in the data active = inhibition above about 31%). The conditions noted are these: absorbance 615 nm, about 18 h, stronger effect = higher value.
Experiment [6] is described as follows: growth suppression of yeast trafficking mutant, preliminary HTS, modulators of trafficking downstream of Golgi apparatus project, 1536-format plate, OD 615 nm (AID 637; in the data active = inhibition above about 30%). The conditions noted are these: yeast transport mutant growth, absorbance 615 nm, 18 h; stronger effect = higher value.
The mark [7] stands for this setting: H69AR cells + 2 uM doxorubicin, measured here: viability with 2 uM doxorubicin, stronger effect = lower value.
The mark [8] stands for this setting: H69AR cells, compound alone cytotoxicity.

On to `Cn1c(=O)cc(SCC(=O)NCc2cccnc2)c2ccccc21`, for which the viability is 92% (inactive) in experiment [1]; 109% (inactive) in experiment [2]; 92.7% (inactive) in experiment [3]; 83.9% in experiment [4] (setting [7]); 92.7% in experiment [4] (setting [8]). Besides, the differential viability (reversal) in experiment [4] (H69AR cells + 2 uM doxorubicin) is 8.73% (inactive). Also, the inhibition was -6.8% (inactive) in experiment [5] and -1.82% (inactive) in experiment [6].
In the case of `CC(C)(C)NC(=O)CN(Cc1cccs1)C(=O)c1csnn1`, the viability in experiment [1] was 96% (inactive); in experiment [2] it was 99.7% (inactive); in experiment [3] it was 105% (inactive); in experiment [4] (setting [7]) it was 108%; in experiment [4] (setting [8]), 105%. Moreover, the differential viability (reversal) in experiment [4] (H69AR cells + 2 uM doxorubicin) is -2.3% (inactive). For the same compound, the inhibition in experiment [5] was -7.12% (inactive); in experiment [6], -0.36% (inactive).
Turning to `COc1ccc(S(=O)(=O)Nc2ccc(Cl)cn2)c(C)c1C`, the viability is 100% (inactive) in experiment [1]; 107% (inactive) in experiment [2]; 88.5% (inactive) in experiment [3]; 87.8% in experiment [4] (setting [7]); 88.5% in experiment [4] (setting [8]). Further, the differential viability (reversal) in experiment [4] (H69AR cells + 2 uM doxorubicin) was 0.69% (inactive). The inhibition in experiment [5] was -0.93% (inactive); in experiment [6], 0% (inactive).
Regarding `Cc1cc(C)n2nc[n+](C)c2n1`, the viability is 88% (inactive) in experiment [1]; 106% (inactive) in experiment [2]; 96.4% (inactive) in experiment [3]; 84.9% in experiment [4] (setting [7]); 96.4% in experiment [4] (setting [8]). Also, in experiment [4] (H69AR cells + 2 uM doxorubicin), the differential viability (reversal) was 11.4% (inactive). The inhibition in experiment [5] is 2.86% (inactive); in experiment [6], 0.98% (inactive).
As for `Cc1cccc(CC2CC(=O)N(c3ccccc3)C2=O)c1` (stereo unspecified), the viability in experiment [1] is 117% (inactive); in experiment [2], 101% (inactive); in experiment [3] it was 102% (inactive); in experiment [4] (setting [7]) it was 91.9%; in experiment [4] (setting [8]) it was 102%. Moreover, the differential viability (reversal) in experiment [4] (H69AR cells + 2 uM doxorubicin) was 10.5% (inactive). The figures for the inhibition in experiment [5] and in experiment [6] were -3.77% (inactive) and -5.9% (inactive), respectively.
Consider `O=C(NCc1nc2ccccc2[nH]1)c1ccc(Cl)c(S(=O)(=O)N2CCCC2)c1`, for which the viability in experiment [1] is 99% (inactive); in experiment [2], 79.2% (inactive); in experiment [3] it was 96.8% (inactive); in experiment [4] (setting [7]), 101%; in experiment [4] (setting [8]) it was 96.8%. Moreover, the differential viability (reversal) in experiment [4] (H69AR cells + 2 uM doxorubicin) was -3.96% (inactive). For the same compound, the inhibition was 0.55% (inactive) in experiment [5] and -4.35% (inactive) in experiment [6].
In the case of `COc1cc2c(=O)nc3n(c2cc1OC)C(c1ccccc1)N=C(N)N3` (stereo unspecified), the viability in experiment [1] was 69% (inactive); in experiment [2], 109% (inactive); in experiment [3], 97.1% (inactive); in experiment [4] (setting [7]) it was 99.4%; in experiment [4] (setting [8]), 97.1%. Besides, the differential viability (reversal) in experiment [4] (H69AR cells + 2 uM doxorubicin) was -2.35% (inactive). The inhibition was -2.84% (inactive) in experiment [5] and 20.2% (inactive) in experiment [6].
On to `COc1ccccc1N1CCN(C(=O)c2cc(-c3ccc(Cl)c(Cl)c3)on2)CC1`, for which the viability in experiment [1] is 122% (inactive); in experiment [2], 70.4% (inactive); in experiment [3], 57.9% (inactive); in experiment [4] (setting [7]) it was 64.5%; in experiment [4] (setting [8]), 57.9%. Besides, the differential viability (reversal) in experiment [4] (H69AR cells + 2 uM doxorubicin) was -6.66% (inactive). In addition, the figures for the inhibition in experiment [5] and in experiment [6] were -4.13% (inactive) and -1.82% (inactive), respectively.
`O=C(Nc1ccc(N2CCOCC2)c(Cl)c1)c1ccc(Br)o1`: the viability is 91% (inactive) in experiment [1]; 65.5% (inactive) in experiment [2]; 20% (active) in experiment [3]; 32.4% in experiment [4] (setting [7]); 20% in experiment [4] (setting [8]). In addition, in experiment [4] (H69AR cells + 2 uM doxorubicin), the differential viability (reversal) was -12.4% (inactive). For the same compound, the inhibition in experiment [5] was -3.7% (inactive); in experiment [6], 5.81% (inactive).
For `Cc1cc(C(=O)CSc2nnc(-c3ccccc3)n2C)c(C)n1C`, the viability was 83% (inactive) in experiment [1]; 107% (inactive) in experiment [2]; 95.5% (inactive) in experiment [3]; 98.5% in experiment [4] (setting [7]); 95.5% in experiment [4] (setting [8]). The differential viability (reversal) in experiment [4] (H69AR cells + 2 uM doxorubicin) is -3% (inactive). Further, the inhibition is 1.78% (inactive) in experiment [5] and 0.73% (inactive) in experiment [6].
Take `CC(OC(=O)CNC(=O)C12CC3CC(CC(C3)C1)C2)C(=O)Nc1ccc(N2CCOCC2)cc1` (stereo unspecified): the viability was 121% (inactive) in experiment [1]; 101% (inactive) in experiment [2]; 97.2% (inactive) in experiment [3]; 94.8% in experiment [4] (setting [7]); 97.2% in experiment [4] (setting [8]). Further, the differential viability (reversal) in experiment [4] (H69AR cells + 2 uM doxorubicin) was 2.31% (inactive). Besides, the inhibition is -0.68% (inactive) in experiment [5] and -2.55% (inactive) in experiment [6].
For `N#CCc1ccc(NC(=O)Nc2cccc(Cl)c2)cc1`, the viability in experiment [1] is 88% (inactive); in experiment [2], 76.9% (inactive); in experiment [3] it was 92.5% (inactive); in experiment [4] (setting [7]), 105%; in experiment [4] (setting [8]), 92.5%. In addition, the differential viability (reversal) in experiment [4] (H69AR cells + 2 uM doxorubicin) is -12.1% (inactive). Also, the values for the inhibition in experiment [5] and in experiment [6] were -6.44% (inactive) and 2.73% (inactive), respectively.

The term viability denotes a read-out of living cells in per cent, often relative to untreated cells. In general, inhibition refers to the relative decrease from the control value, in per cent.
